Laboratory results: ChEMBL document CHEMBL4819122, “Novel 4-(piperazin-1-yl)quinolin-2(1H)-one bearing thiazoles with antiproliferative activity through VEGFR-2-TK inhibition” (Bioorg Med Chem, 2021)
Active and inactive are the calls of the source. No cut-off for these calls is given here.

Experiments:
HCT-15 = assay: Cytotoxicity against human HCT-15 assessed as growth inhibition at 10 uM by NCI protocol relative to control; type: functional; conditions: read-out: GI
In short: (§1)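 Run by NCI as a single-dose screen at 10 μM across the sixty-cell-line panel, which covers nine human tumour tissue types. The read-out is percent growth inhibition of treated cells relative to untreated cells.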

PC-3 = assay: Cytotoxicity against human PC3 assessed as growth inhibition at 10 uM by NCI protocol relative to control; type: functional; conditions: read-out: GI; in short: as §1
T47D [1] = assay: Cytotoxicity against human T47D cells assessed as reduction in cell viability after 3 hrs by MTT assay
SF-295 = assay: Cytotoxicity against human SF-295 assessed as growth inhibition at 10 uM by NCI protocol relative to control; type: functional; conditions: read-out: GI; in short: as §1
BT-549 = assay: Cytotoxicity against human BT-549 assessed as growth inhibition at 10 uM by NCI protocol relative to control; type: functional; conditions: read-out: GI; in short: as §1
MOLT-4 = assay: Cytotoxicity against human MOLT-4 assessed as growth inhibition at 10 uM by NCI protocol relative to control; type: functional; conditions: read-out: GI; in short: as §1
UACC-62 = assay: Cytotoxicity against human UACC-62 assessed as growth inhibition at 10 uM by NCI protocol relative to control; type: functional; conditions: read-out: GI
In short: (§2)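 Run by the NCI under its standard protocol: one dose of 10 μM against a sixty-line panel from nine human tumour tissues. Result given as percent growth inhibition of treated cells relative to untreated cells.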

CCRF-CEM = assay: Cytotoxicity against human CCRF-CEM assessed as growth inhibition at 10 uM by NCI protocol relative to control; type: functional; conditions: read-out: GI; in short: as §1
SK-MEL-5 = assay: Cytotoxicity against human SK-MEL-5 assessed as growth inhibition at 10 uM by NCI protocol relative to control; type: functional; conditions: read-out: GI; in short: as §1
UO-31 = assay: Cytotoxicity against human UO31 assessed as growth inhibition at 10 uM by NCI protocol relative to control; type: functional; conditions: read-out: GI; in short: as §2
MDA-MB-435 = assay: Cytotoxicity against human MDA-MB-435 assessed as growth inhibition at 10 uM by NCI protocol relative to control; type: functional, cell-based; in short: as §1
T47D [2] = assay: Cytotoxicity against human T-47D assessed as growth inhibition at 10 uM by NCI protocol relative to control; type: functional; conditions: read-out: GI; in short: as §2
SF-268 = assay: Cytotoxicity against human SF-268 assessed as growth inhibition at 10 uM by NCI protocol relative to control; type: functional; conditions: read-out: GI; in short: as §1
MDA-MB-468 = assay: Cytotoxicity against human MDA-MB-468 assessed as growth inhibition at 10 uM by NCI protocol relative to control; type: functional; conditions: read-out: GI; in short: as §1
K562 = assay: Cytotoxicity against human K-562 assessed as growth inhibition at 10 uM by NCI protocol relative to control; type: functional; conditions: read-out: GI; in short: as §1
RPMI-8226 = assay: Cytotoxicity against human RPMI-8226 assessed as growth inhibition at 10 uM by NCI protocol relative to control; type: functional; in short: as §1
NCI-H522 = assay: Cytotoxicity against human NCI-H522 assessed as growth inhibition at 10 uM by NCI protocol relative to control; type: functional; conditions: read-out: GI; in short: as §1
MDA-MB-231 = assay: Cytotoxicity against human MDA-MB-231 assessed as growth inhibition at 10 uM by NCI protocol relative to control; type: functional; conditions: read-out: GI; in short: as §1
LOX IMVI = assay: Cytotoxicity against human LOX IMVI assessed as growth inhibition at 10 uM by NCI protocol relative to control; type: functional; conditions: read-out: GI; in short: as §1
NCI-H460 = assay: Cytotoxicity against human NCI-H460 assessed as growth inhibition at 10 uM by NCI protocol relative to control; type: functional; conditions: read-out: GI; in short: as §1
SNB-19 = assay: Cytotoxicity against human SNB-19 assessed as growth inhibition at 10 uM by NCI protocol relative to control; type: functional; conditions: read-out: GI; in short: as §2
EKVX = assay: Cytotoxicity against human EKVX assessed as growth inhibition at 10 uM by NCI protocol relative to control; type: functional; conditions: read-out: GI; in short: as §1
HL-60 = assay: Cytotoxicity against human HL60 assessed as growth inhibition at 10 uM by NCI protocol relative to control; type: functional; conditions: read-out: GI; in short: as §1
SN12C = assay: Cytotoxicity against human SN12C assessed as growth inhibition at 10 uM by NCI protocol relative to control; type: functional; conditions: read-out: GI; in short: as §2
A549 = assay: Cytotoxicity against human A549 assessed as growth inhibition at 10 uM by NCI protocol relative to control; type: functional; conditions: read-out: GI; in short: as §1
IGROV-1 = assay: Cytotoxicity against human IGROVI assessed as growth inhibition at 10 uM by NCI protocol relative to control; type: functional; conditions: read-out: GI; in short: as §1
HCT-116 = assay: Cytotoxicity against human HCT-116 assessed as growth inhibition at 10 uM by NCI protocol relative to control; type: functional; conditions: read-out: GI; in short: as §1
RXF 393 = assay: Cytotoxicity against human RXF 393 assessed as growth inhibition at 10 uM by NCI protocol relative to control; type: functional; conditions: read-out: GI; in short: as §1
A498 = assay: Cytotoxicity against human A498 assessed as growth inhibition at 10 uM by NCI protocol relative to control; type: functional; conditions: read-out: GI; in short: as §1
NCI-H226 = assay: Cytotoxicity against human NCI-H226 assessed as growth inhibition at 10 uM by NCI protocol relative to control; type: functional; conditions: read-out: GI; in short: as §1
NCI-H23 = assay: Cytotoxicity against human NCI-H23 assessed as growth inhibition at 10 uM by NCI protocol relative to control; type: functional; conditions: read-out: GI; in short: as §1
MCF7 = assay: Cytotoxicity against human MCF7 assessed as growth inhibition at 10 uM by NCI protocol relative to control; type: functional; conditions: read-out: GI; in short: as §1
HOP-92 = assay: Cytotoxicity against human HOP-92 assessed as growth inhibition at 10 uM by NCI protocol relative to control; type: functional; conditions: read-out: GI; in short: as §1
ACHN = assay: Cytotoxicity against human ACHN assessed as growth inhibition at 10 uM by NCI protocol relative to control; type: functional; conditions: read-out: GI; in short: as §1

## Cc1ccc(-c2csc(NC(=O)CN3CCN(c4cc(=O)n(-c5ccccc5)c5ccccc45)CC3)n2)cc1
HCT-15
  inhibition of growth at 10 µM: 26%
PC-3
  inhibition of growth at 10 µM: 23.1%
T47D [1]
  IC50: 16.5 µM
SF-295
  inhibition of growth at 10 µM: 14.4%
BT-549
  inhibition of growth at 10 µM: 14.4%
MOLT-4
  inhibition of growth at 10 µM: 32.2%
UACC-62
  inhibition of growth at 10 µM: 20.1%
CCRF-CEM
  inhibition of growth at 10 µM: 14.8%
SK-MEL-5
  inhibition of growth at 10 µM: 13.5%
UO-31
  inhibition of growth at 10 µM: 27%
MDA-MB-435
  growth inhibition (GI): inactive
T47D [2]
  inhibition of growth at 10 µM: 40.9%
SF-268
  inhibition of growth at 10 µM: 13.4%
MDA-MB-468
  inhibition of growth at 10 µM: 30.2%
K562
  inhibition of growth at 10 µM: 49.3%
RPMI-8226
  growth inhibition (GI): inactive
NCI-H522
  inhibition of growth at 10 µM: 22.9%
MDA-MB-231
  inhibition of growth at 10 µM: 17.4%
LOX IMVI
  inhibition of growth at 10 µM: 12.2%
NCI-H460
  inhibition of growth at 10 µM: 11.1%
SNB-19
  inhibition of growth at 10 µM: 21.8%
EKVX
  inhibition of growth at 10 µM: 26.5%
HL-60
  inhibition of growth at 10 µM: 19.9%
SN12C
  inhibition of growth at 10 µM: 13.1%
A549
  inhibition of growth at 10 µM: 12%
IGROV-1
  inhibition of growth at 10 µM: 20.2%
HCT-116
  inhibition of growth at 10 µM: 20.2%
RXF 393
  inhibition of growth at 10 µM: 13.2%
A498
  inhibition of growth at 10 µM: 18.6%
NCI-H226
  inhibition of growth at 10 µM: 17.3%
NCI-H23
  inhibition of growth at 10 µM: 29.7%
MCF7
  inhibition of growth at 10 µM: 13.5%
HOP-92
  inhibition of growth at 10 µM: 13.8%
ACHN
  inhibition of growth at 10 µM: 15.1%
